From ChEMBL document CHEMBL1146073, “A pyridazine series of alpha2/alpha3 subtype selective GABA A agonists for the treatment of anxiety” (J Med Chem, 2006)

Assays:
[1] = Stability in dog assessed as liver microsomal turnover; format: ADME, Canis lupus familiaris; details: liver microsomes, read-out: Stability
Summary of the method: (§1)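 Test compound at 1 µM, with diazepam as control, incubated 0.25 h with pooled liver microsomes at 0.5 mg/mL protein. Compound remaining quantified by LC/MS/MS. Turnover is the mean of three determinations.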

[2] = target: T1, GABA-A receptor; alpha-3/beta-3/gamma-2 (Homo sapiens, UniProt P18507+P28472+P34903); test: Displacement of [3H]Ro-151788 from recombinant human GABA-Aalpha3 receptor plus beta3gamma2; format: protein-complex assay
T1 sequence (P18507 whole entry): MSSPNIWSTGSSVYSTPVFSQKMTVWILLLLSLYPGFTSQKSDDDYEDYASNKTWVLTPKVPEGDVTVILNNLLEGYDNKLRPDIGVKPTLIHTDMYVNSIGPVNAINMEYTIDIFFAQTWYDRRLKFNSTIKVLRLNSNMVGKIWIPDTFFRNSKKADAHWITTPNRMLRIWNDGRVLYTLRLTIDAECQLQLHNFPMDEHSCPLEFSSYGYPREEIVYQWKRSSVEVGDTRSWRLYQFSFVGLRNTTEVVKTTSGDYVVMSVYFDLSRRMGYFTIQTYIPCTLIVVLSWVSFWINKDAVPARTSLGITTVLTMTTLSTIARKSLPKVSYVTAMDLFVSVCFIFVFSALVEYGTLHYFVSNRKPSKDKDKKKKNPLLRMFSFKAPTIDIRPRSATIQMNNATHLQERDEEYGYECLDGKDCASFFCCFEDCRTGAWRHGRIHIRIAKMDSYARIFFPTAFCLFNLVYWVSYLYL
T1 sequence (P28472 whole entry): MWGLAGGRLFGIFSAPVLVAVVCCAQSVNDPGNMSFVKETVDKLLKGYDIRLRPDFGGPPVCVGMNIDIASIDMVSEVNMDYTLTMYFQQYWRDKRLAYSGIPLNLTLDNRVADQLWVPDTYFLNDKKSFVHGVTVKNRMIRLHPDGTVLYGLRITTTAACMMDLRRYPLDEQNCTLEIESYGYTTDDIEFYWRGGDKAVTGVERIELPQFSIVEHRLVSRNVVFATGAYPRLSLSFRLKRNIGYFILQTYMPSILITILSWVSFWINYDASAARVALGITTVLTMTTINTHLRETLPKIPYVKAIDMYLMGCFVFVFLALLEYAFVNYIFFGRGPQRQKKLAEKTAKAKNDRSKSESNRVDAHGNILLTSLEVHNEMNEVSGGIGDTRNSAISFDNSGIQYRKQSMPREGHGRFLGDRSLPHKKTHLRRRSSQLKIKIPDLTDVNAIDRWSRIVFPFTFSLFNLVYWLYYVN
T1 sequence (P34903 whole entry): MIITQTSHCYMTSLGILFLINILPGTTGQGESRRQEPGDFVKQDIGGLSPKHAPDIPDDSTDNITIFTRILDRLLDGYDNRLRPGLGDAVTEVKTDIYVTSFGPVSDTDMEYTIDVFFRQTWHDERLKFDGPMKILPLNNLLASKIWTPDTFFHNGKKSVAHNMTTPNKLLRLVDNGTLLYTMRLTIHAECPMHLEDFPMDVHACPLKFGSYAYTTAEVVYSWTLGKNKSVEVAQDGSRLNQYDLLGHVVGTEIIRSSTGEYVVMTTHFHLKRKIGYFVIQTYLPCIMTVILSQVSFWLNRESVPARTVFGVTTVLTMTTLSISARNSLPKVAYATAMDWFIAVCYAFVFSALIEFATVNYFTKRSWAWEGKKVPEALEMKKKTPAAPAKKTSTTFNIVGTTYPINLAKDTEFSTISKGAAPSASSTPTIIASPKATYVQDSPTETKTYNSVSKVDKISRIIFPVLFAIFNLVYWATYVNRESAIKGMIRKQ
Summary of the method: (§2)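 Benzodiazepine-site binding on stably transfected αxβ3γ2 receptors (x = 1, 2, 3 or 5). Inhibition curves run with [3H]Ro15-1788 at roughly twice its Kd. Ki derived by Cheng-Prusoff equation. Mean of three to six determinations.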

[3] = target: T2, GABA-A receptor; alpha-5/beta-3/gamma-2 (Homo sapiens, UniProt P18507+P28472+P31644); test: Displacement of [3H]Ro-151788 from recombinant human GABA-Aalpha5 receptor plus beta3gamma2; format: protein-complex assay; summary of the method: as §2
T2 sequence (P18507 whole entry): T1 sequence (P18507 whole entry)
T2 sequence (P28472 whole entry): T1 sequence (P28472 whole entry)
T2 sequence (P31644 whole entry): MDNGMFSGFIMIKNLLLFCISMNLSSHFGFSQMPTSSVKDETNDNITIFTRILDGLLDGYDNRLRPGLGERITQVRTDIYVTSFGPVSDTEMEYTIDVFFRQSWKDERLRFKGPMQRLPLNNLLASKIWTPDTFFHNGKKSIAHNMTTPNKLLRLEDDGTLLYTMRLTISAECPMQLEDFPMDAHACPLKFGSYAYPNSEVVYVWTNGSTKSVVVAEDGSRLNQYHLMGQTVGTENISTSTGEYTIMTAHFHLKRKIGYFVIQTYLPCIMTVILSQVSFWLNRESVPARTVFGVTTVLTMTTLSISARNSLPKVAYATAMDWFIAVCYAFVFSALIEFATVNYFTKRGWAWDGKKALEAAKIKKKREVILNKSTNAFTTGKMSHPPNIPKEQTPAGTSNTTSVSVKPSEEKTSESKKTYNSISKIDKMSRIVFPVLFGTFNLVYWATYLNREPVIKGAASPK

[4] = Stability in rat assessed as liver microsomal turnover; format: ADME, Microsome; details: liver microsomes, read-out: Stability; summary of the method: as §1
[5] = target: T3, GABA-A receptor; alpha-1/beta-3/gamma-2 (Homo sapiens) (UniProt P14867+P18507+P28472); test: Efficacy against recombinant human GABA-Aalpha1 plus beta-3-gamma-2 expressed in L(tk-) cells by whole cell patch clamp method relative to chlordiazepoxide; format: functional, cell-based
Summary of the method: (§3)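 Whole-cell patch clamp on αxβ3γ2 receptors stably expressed in L(tk-) cells, measuring the effect on current evoked by an EC20-equivalent of GABA. Reported relative to full agonist chlordiazepoxide (=1.0), or as direct percent modulation of the EC20 control, with inverse agonism given as percent. Mean of at least four independent experiments.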

[6] = target: GABA-A receptor; alpha-3/beta-3/gamma-2 (Homo sapiens) (UniProt P18507+P28472+P34903); test: Efficacy against recombinant human GABA-Aalpha3 plus beta-3-gamma-2 expressed in L(tk-) cells by whole cell patch clamp method relative to chlordiazepoxide; format: functional, cell-based; summary of the method: as §3
[7] = target: T3, GABA-A receptor; alpha-1/beta-3/gamma-2 (Homo sapiens); test: Efficacy against recombinant human GABA-Aalpha1 plus beta-3-gamma-2 expressed in L(tk-) cells by whole cell patch clamp method; format: functional, cell-based; summary of the method: as §3
[8] = target: GABA-A receptor; anion channel (Rattus norvegicus) (UniProt O09028+P15431+P18506+P18508+P19969+P20236+P23574+P23576+P28471+P28473+P30191+P62813+P63079+P63138+Q91ZM7+Q9ES14); test: Receptor occupancy in vivo by displacement of [3H]Ro 15-1788 binding from GABA-A receptor in rat, po; format: functional, organism-based
Summary of the method: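 Rat in vivo occupancy measured by [3H]Ro 15-1788 binding after oral dosing. Rats taken as a subgroup after the plus-maze trial, i.e. 30 min post-dose or later. ED50 derived from dose-dependent occupancy. Mean ± SEM, n = 5-10/group.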

[9] = Stability in human assessed as liver microsomal turnover; format: ADME, Microsome; details: liver microsomes, read-out: Stability; summary of the method: as §1
[10] = target: T4, GABA-A receptor; alpha-1/beta-3/gamma-2 (Homo sapiens, UniProt P14867+P18507+P28472); test: Displacement of [3H]Ro-151788 from recombinant human GABA-Aalpha1 receptor plus beta3gamma2; format: protein-complex assay; summary of the method: as §2
T4 sequence (P14867 whole entry): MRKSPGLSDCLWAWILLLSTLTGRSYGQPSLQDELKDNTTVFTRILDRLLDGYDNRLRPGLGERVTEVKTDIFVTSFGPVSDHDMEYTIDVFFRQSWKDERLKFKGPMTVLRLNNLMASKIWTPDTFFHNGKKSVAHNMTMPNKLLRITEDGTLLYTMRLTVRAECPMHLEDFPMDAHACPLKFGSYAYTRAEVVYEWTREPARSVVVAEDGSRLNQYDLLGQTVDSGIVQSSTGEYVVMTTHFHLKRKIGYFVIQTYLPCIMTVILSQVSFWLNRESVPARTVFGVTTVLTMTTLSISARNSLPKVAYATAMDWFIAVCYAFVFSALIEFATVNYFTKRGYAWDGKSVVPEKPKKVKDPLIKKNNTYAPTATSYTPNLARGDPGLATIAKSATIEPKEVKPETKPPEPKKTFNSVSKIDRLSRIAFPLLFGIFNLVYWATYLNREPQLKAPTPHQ
T4 sequence (P18507 whole entry): T1 sequence (P18507 whole entry)
T4 sequence (P28472 whole entry): T1 sequence (P28472 whole entry)

[11] = target: GABA-A receptor; alpha-5/beta-3/gamma-2 (Homo sapiens) (UniProt P18507+P28472+P31644); test: Efficacy against recombinant human GABA-Aalpha5 plus beta-3-gamma-2 expressed in L(tk-) cells by whole cell patch clamp method; format: functional, cell-based; summary of the method: as §3
[12] = target: GABA-A receptor; alpha-2/beta-3/gamma-2 (Homo sapiens) (UniProt P18507+P28472+P47869); test: Efficacy against recombinant human GABA-Aalpha2 plus beta-3-gamma-2 expressed in L(tk-) cells by whole cell patch clamp method relative to chlordiazepoxide; format: functional, cell-based; summary of the method: as §3
[13] = Plasma clearance in rat; format: ADME, organism-based
Summary of the method: (§4)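 Pharmacokinetics from six animals per species: three dosed iv and three dosed po.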

[14] = Oral bioavailability in rat; format: ADME, organism-based; details: in vivo; summary of the method: as §4
[15] = Half life in rat; format: ADME, organism-based; details: in vivo; summary of the method: as §4

| SMILES | metabolised [1] [%] | Ki [2] [nM] | Ki [3] [nM] | metabolised [4] [%] | Efficacy [5] | Efficacy [6] | Efficacy [7] [%] | Occ50 [8] [mg/kg] | metabolised [9] [%] | Ki [10] [nM] | Activity [8] [mg/kg] | Efficacy [11] [%] | Efficacy [12] | clearance [13] [mL/min/kg] | bioavailability [14] [%] | half-life [15] [h] |
| --- | --- | --- | --- | --- | --- | --- | --- | --- | --- | --- | --- | --- | --- | --- | --- | --- |
| Fc1ccc(-c2cc(-c3ccc(F)c(-c4ncc(F)cc4F)c3)cnn2)cc1 | 20 | 5.6 | 3.8 | 7 | 0.02 | 0.21 |  |  |  |  |  |  |  |  |  |  |
| Fc1ccccc1-c1cc(-c2ccc(F)c(-c3ncccc3F)c2)cnn1 | 34 | 0.9 | 0.5 | 11 | 0.11 | 0.31 |  |  |  |  |  |  |  |  |  |  |
| Fc1cnc(-c2cc(-c3cnnc(-c4ccncc4F)c3)ccc2F)c(F)c1 |  | 8.2 | 5.6 | 23 |  | 0.41 | -7 | 15.3 | < 5 | 3.5 |  |  |  |  |  |  |
| Fc1ccc(-c2cnnc(-c3ncccc3F)c2)cc1-c1ncccc1F | 2 | 1.4 | 2.4 | 3 |  | 0.4 | -30 |  | 5 | 0.5 | 0.5 |  |  |  |  |  |
| Fc1cnc(-c2cc(-c3cnnc(-c4ccccc4F)c3)ccc2F)c(F)c1 | 31 | 1.7 | 0.7 | 22 |  | 0.4 | -20 | 3 | 8 |  |  | -20 | 0.2 | 30 | 11 | 2.2 |
